Laboratory results as given in publication PMC12853403 (ACS infectious diseases, 2025).

Experiments:
[1] = cited from earlier work
[2] = cited from earlier work; remark: listed apart in the source
[3] = system: Se.TRPMPZQ; experiment: Functional profiling; assay type: cell-based, Spirometra erinaceieuropaei
[4] = system: Sm.TRPMPZQ[D1677E]; experiment: Functional profiling at Sm.TRPMPZQ[D1677E] mutant; assay type: cell-based, Schistosoma mansoni; conditions: construct lacks the cestode-specific S1 histidine
Method in brief: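 Transiently transfected HEK293 cells (Lipofectamine-2000) replated after 24 h at 20,000 cells/well. 24 h later, loaded with Fluo-4 NW for 1 h at 37 °C in HBSS with 2.5 mM probenecid and 20 mM HEPES. FLIPR Ca2+ read at room temperature: 20 s baseline, then compound, then 250 s. Peak minus basal, normalized to (±)-PZQ at the same channel. Three-parameter fit, bottom fixed at 0%. EC50 mean ± SEM, n ≥ 3 transfections.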

[5] = in humans; cited from earlier work
[6] = molecular target: Eg.TRPMPZQ (Echinococcus granulosus, UniProt W6UVV9); experiment: Ca2+ reporter assay in HEK293 cells, Eg.TRPMPZQ; assay type: cell-based; conditions: EC50 at Eg.TRPMPZQ / EC50 at Sm.TRPMPZQ
[7] = system: E. multilocularis protoscoleces; experiment: Cestode motility assay on protoscoleces; assay type: cell-based; conditions: Echinococcus multilocularis, read-out: EC50, motility of E. multilocularis protoscoleces

## O=C(C1CCCCC1)N1CC(=O)N2CCCc3ccccc3C2C1 (stereo not shown) [epsiprantel]
[1]
  solubility: very insoluble
[2]
  absorption from the gastrointestinal tract: poorly absorbed

## O=C(C1CCCCC1)N1CC(=O)N2CCc3ccccc3C2C1 (stereo not shown) [PZQ, praziquantel]
[3]
  agonist character at Se.TRPMPZQ: partial agonist
[4]
  activity at Sm.TRPMPZQ[D1677E] mutant: unable to be activated
[5]
  half time: 2 to 3 h

## O=C(C1CCCCC1)N1CC(=O)N2CCc3ccccc3[C@@H]2C1 [(R)-PZQ]
[6]
  difference in potency between Eg.TRPMPZQ and Sm.TRPMPZQ: ~ 4 fold
[3]; read-out: EC50 at Se.TRPMPZQ, mean ± SEM
  EC50: 1000 ± 300 nM
[3]; relative to (R)-PZQ at Eg.TRPMPZQ
  efficacy (Bmax) at Se.TRPMPZQ: 17 ± 0.8 % of (R)-PZQ at Eg.TRPMPZQ
[7]
  EC50: 7.7 ± 1.3 nM

## O=C(C1CCCCC1)N1CC(=O)N2CCc3ccccc3[C@H]2C1 [(S)-PZQ]
[6]
  difference in potency between Eg.TRPMPZQ and Sm.TRPMPZQ: ~ 100 fold
